The source made the active and inactive calls. No cut-off for these calls is given here. A value given as a limit tells only on which side of the number the result lay.

A word on the inhibition: it is the relative decrease from the control value, in per cent.

Test [1] has as its system LNCaP. In words: Cytotoxicity against human LNCAP cells assessed as inhibition of cell proliferation at 10 uM after 72 hrs by Alamar blue assay relative to control. Format: functional. Background: Resazurin is reduced to fluorescent resorufin, in cell work by metabolically active cells.
For test [2], the system named is Plasmodium falciparum. In words: Antiparasitic activity against asexual intraerythrocytic stage of Plasmodium falciparum 3D7 assessed as inhibition of parasite replication at 10 uM after 72 hrs by DAPI staining-based microscopic analysis relative to control. The test is classed as functional. To be noted: 3D7, 72 h.
For test [3], the system named is Trypanosoma brucei brucei. Description: Antiparasitic activity against bloodstream form of Trypanosoma brucei brucei 427 assessed as inhibition of parasite replication at 10 uM after 72 hrs by resazurin assay relative to control. Format: functional. As to conditions: Trypanosoma brucei, 427, 72 h.
The test system of test [4] is PC-3. In words: Antilipogenic activity in human PC3 cells assessed as reduction of cellular neutral lipid level at 10 uM after 48 hrs by nile red staining-based fluorescence microscopic analysis relative to control. Format: functional, cell-based. The method in brief: (§1)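 Cells were grown 72 h in phenol-red-free RPMI-1640 with 5% CSS, then exposed 48 h to 10 µM compound in 0.3% DMSO. Controls were DMSO alone (negative) and TOFA (positive). Cells were fixed in 4% paraformaldehyde for 20 min on ice, then stained 20 min at room temperature in the dark with 1.0 µg/mL DAPI and 0.25 µg/mL Nile Red in PBS. Imaging was at 10×. Neutral lipids were read in the Cy3 channel and phospholipids in Cy5, as mean fluorescence intensity per cell (~1500 cells/treatment). Statistics used one-way ANOVA with Dunnett's test.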

The subject of test [5] is LNCaP. In words: Antilipogenic activity in human LNCAP cells assessed as reduction of cellular phospholipid level at 10 uM after 48 hrs by nile red staining-based fluorescence microscopic analysis relative to control. Format: functional, cell-based. The method in brief:
as §1

Test [6] deals with LNCaP. In words: Antilipogenic activity in human LNCAP cells assessed as reduction of cellular neutral lipid level at 10 uM after 48 hrs by nile red staining-based fluorescence microscopic analysis relative to control. Format: functional, cell-based. In short, it runs like this: as §1
Test [7] deals with PC-3. Description: Antilipogenic activity in human PC3 cells assessed as reduction of cellular phospholipid level at 10 uM after 48 hrs by nile red staining-based fluorescence microscopic analysis relative to control. Format: functional, cell-based. In short, it runs like this:
as §1

As for `O=C(Cc1ccc(O)c(Cl)c1)NCCc1ccccc1F`, the inhibition at 10 µM in test [1], in test [2] and in test [3] was above 50% throughout.
With `CCN(CC)CCNC(=O)Cc1ccc(O)c(Cl)c1`, the inhibition at 10 µM in test [1], in test [2] and in test [3] was above 50% in each case.
As for `CCN(CC)CCCNC(=O)Cc1ccc(O)c(Cl)c1`, the inhibition at 10 µM in test [1], in test [2] and in test [3] was above 50% each time.
As for `O=C(Cc1ccc(O)c(Cl)c1)NCCc1ccc(Br)cc1`, the inhibition at 10 µM in test [1], in test [2] and in test [3] was above 50% in each case.
As to `O=C(Cc1ccc(O)c(Cl)c1)NCc1cccc(F)c1`, the outcome in test [4], in test [5], in test [6] and in test [7] was Active. The inhibition at 10 µM in test [1], in test [2] and in test [3] was above 50% in each case.
Take `O=C(Cc1ccc(O)c(Cl)c1)NCc1ccc(Cl)cc1`: the inhibition at 10 µM in test [1], in test [2] and in test [3] was above 50% in each case.
On to `CN(C)CCNC(=O)Cc1ccc(O)c(Cl)c1`, for which the inhibition at 10 µM in test [1], in test [2] and in test [3] was above 50% each time.
With `O=C(O)Cc1ccc(O)c(Cl)c1`, the inhibition at 10 µM in test [1], in test [2] and in test [3] was above 50% throughout.
Consider `CCCCCCCCCCCCCCOc1ccc(C(=O)O)o1`, for which the outcome in test [4] and in test [6] was Active. The result in test [5] and in test [7] was inactive.
Turning to `O=C(Cc1ccc(O)c(Cl)c1)NCc1ccc(Br)cc1`, the inhibition at 10 µM in test [1], in test [2] and in test [3] was above 50% throughout.
For the compound `O=C(Cc1ccc(O)c(Cl)c1)NCc1ccccc1F`, the result in test [4], in test [5], in test [6] and in test [7] was Active. Moreover, the inhibition at 10 µM in test [1], in test [2] and in test [3] was above 50% throughout.
With `CC(C)CCNC(=O)Cc1ccc(O)c(Cl)c1`, the inhibition at 10 µM in test [1], in test [2] and in test [3] was above 50% in each case.
In the case of `COC(=O)Cc1ccc(O)c(Cl)c1`, the inhibition at 10 µM in test [1], in test [2] and in test [3] was above 50% in each case.
In the case of `O=C(Cc1ccc(O)c(Cl)c1)NCCN1CCOCC1`, the inhibition at 10 µM in test [1], in test [2] and in test [3] was above 50% each time.
For `O=C(Cc1ccc(O)c(Cl)c1)NCCc1ccccn1`, the inhibition at 10 µM in test [1], in test [2] and in test [3] was above 50% each time.
For `O=C(Cc1ccc(O)c(Cl)c1)NCCc1ccc(F)cc1`, the inhibition at 10 µM in test [1], in test [2] and in test [3] was above 50% in each case.
In the case of `O=C(Cc1ccc(O)c(Cl)c1)NCCN1CCNCC1`, the inhibition at 10 µM in test [1], in test [2] and in test [3] was above 50% in each case.
For `O=C(Cc1ccc(O)c(Cl)c1)NCCc1ccccc1`, the inhibition at 10 µM in test [1], in test [2] and in test [3] was above 50% throughout.
On to `O=C(Cc1ccc(O)c(Cl)c1)NCc1ccccc1`, for which the inhibition at 10 µM in test [1], in test [2] and in test [3] was above 50% each time.
As to `O=C(Cc1ccc(O)c(Cl)c1)NCCc1cccc(F)c1`, the inhibition at 10 µM in test [1], in test [2] and in test [3] was above 50% in each case.
As to `O=C(Cc1ccc(O)c(Cl)c1)NCc1ccc(F)cc1`, the outcome in test [4], in test [5], in test [6] and in test [7] was Active. The inhibition at 10 µM in test [1], in test [2] and in test [3] was above 50% each time.
For the compound `O=C(Cc1ccc(O)c(Cl)c1)NCCc1ccc(Cl)cc1`, the inhibition at 10 µM in test [1], in test [2] and in test [3] was above 50% throughout.
`CN(C)CCCNC(=O)Cc1ccc(O)c(Cl)c1`: the inhibition at 10 µM in test [1], in test [2] and in test [3] was above 50% each time.

Source of the values: ChEMBL document CHEMBL3580630, “Design and Synthesis of a Screening Library Using the Natural Product Scaffold 3-Chloro-4-hydroxyphenylacetic Acid” (2015).
